Test results reported in ChEMBL document CHEMBL1132481 (J Med Chem, 1999).

Tests used:
[1] = target: Norepinephrine transporter (Rattus norvegicus, UniProt Q9WTR4); assay: Selectivity for the norepinephrine transporter using [3H]nisoxetine binding assay
Outline: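 Norepinephrine transporter binding used 8 mg frontal cortex from male Sprague–Dawley rats with 0.5 nM [3H]nisoxetine. Incubated 60 min. Nonspecific binding defined with 1 μM desipramine. Ice-cold washes through PEI-soaked GF/B filters.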

[2] = target: Sodium-dependent serotonin transporter (Rattus norvegicus, UniProt P31652); assay: Selectivity for the Serotonin transporter using [3H]paroxetine binding assay
Outline: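 Serotonin transporter binding used 1.5 mg hindbrain from male Sprague–Dawley rats with 0.2 nM [3H]paroxetine. Buffer was 50 mM Tris, 120 mM NaCl, 0.5 mM KCl, pH 7.4. Incubated 90 min at room temperature. Nonspecific binding defined with 1 μM citalopram. Ice-cold washes through PEI-soaked GF/B filters.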

[3] = target: T1, Sodium-dependent dopamine transporter (Rattus norvegicus, UniProt P23977); assay: Inhibitory potency against [3H]DA uptake […]
Outline: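 Rat striatal S1 fraction (CO2-anesthetized rats) diluted in Krebs-phosphate buffer (pH 7.4, O2/CO2-equilibrated, with pargyline and ascorbate). Preincubated with drug 10 min at 37 °C, then [3H]DA for 2.0 min. Nonspecific uptake measured at 0 °C. Stopped with chilled buffer and GF/C filtration, then scintillation counting. IC50 from usually five concentrations, each in duplicate.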

[4] = target: T1, Sodium-dependent dopamine transporter; assay: Inhibitory potency against dopamine (DA) transporter using [3H]WIN-35428 (WIN-) binding assay.
[5] = target: Monoamine transporters; Norepininephrine & dopamine (Rattus norvegicus) (UniProt P23977+Q9WTR4); assay: Ratio of IC50 of NE (norepinephrine transporter) to IC50 of DA (dopamine transporter); assay type: protein assay
[6] = target: Monoamine transporters; serotonin & dopamine (Rattus norvegicus) (UniProt P31652+P23977); assay: Ratio of IC50 of 5-HT (serotonin transporter) to IC50 of DA (dopamine transporter); assay type: protein assay
Sequence of Monoamine transporters; serotonin & dopamine (Rattus norvegicus) (P23977 whole entry, looked up): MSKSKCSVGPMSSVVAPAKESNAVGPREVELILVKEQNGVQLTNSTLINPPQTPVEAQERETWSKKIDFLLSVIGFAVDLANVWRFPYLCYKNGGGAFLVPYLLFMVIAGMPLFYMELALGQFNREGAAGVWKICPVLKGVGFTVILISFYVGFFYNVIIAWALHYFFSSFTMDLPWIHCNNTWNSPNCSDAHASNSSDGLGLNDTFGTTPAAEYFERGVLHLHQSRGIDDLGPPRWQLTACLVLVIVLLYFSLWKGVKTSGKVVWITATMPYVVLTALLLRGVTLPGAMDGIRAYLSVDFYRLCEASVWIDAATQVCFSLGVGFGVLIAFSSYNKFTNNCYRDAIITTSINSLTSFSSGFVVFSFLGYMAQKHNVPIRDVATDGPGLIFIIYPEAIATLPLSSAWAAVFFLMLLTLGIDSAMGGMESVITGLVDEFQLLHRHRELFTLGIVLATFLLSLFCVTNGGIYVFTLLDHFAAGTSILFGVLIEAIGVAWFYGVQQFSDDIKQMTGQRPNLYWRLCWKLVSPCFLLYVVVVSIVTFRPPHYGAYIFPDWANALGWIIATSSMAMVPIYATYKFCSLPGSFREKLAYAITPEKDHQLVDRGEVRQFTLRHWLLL
Sequence of Monoamine transporters; serotonin & dopamine (Rattus norvegicus) (P31652 whole entry, looked up): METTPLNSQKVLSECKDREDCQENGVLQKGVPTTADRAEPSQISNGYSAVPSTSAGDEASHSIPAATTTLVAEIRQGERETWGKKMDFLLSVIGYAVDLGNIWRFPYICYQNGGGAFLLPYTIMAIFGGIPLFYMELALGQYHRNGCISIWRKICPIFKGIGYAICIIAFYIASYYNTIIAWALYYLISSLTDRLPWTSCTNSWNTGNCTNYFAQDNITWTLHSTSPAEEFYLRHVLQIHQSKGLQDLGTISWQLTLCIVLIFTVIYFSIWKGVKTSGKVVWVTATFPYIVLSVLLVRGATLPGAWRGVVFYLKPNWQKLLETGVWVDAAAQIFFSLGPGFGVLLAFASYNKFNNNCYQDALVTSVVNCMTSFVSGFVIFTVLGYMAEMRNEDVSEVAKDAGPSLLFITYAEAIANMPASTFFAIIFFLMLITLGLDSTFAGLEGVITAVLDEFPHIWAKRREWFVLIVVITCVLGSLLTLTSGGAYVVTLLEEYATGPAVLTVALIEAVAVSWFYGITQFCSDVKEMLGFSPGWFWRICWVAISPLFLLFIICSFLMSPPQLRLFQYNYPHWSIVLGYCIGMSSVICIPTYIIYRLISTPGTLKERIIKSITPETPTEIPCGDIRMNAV

Sequence of Sodium-dependent serotonin transporter (P31652 whole entry): as the sequence (P31652 whole entry, looked up) above
T1 sequence (P23977 whole entry): as the sequence (P23977 whole entry, looked up) above
Sequence of Norepinephrine transporter (Q9WTR4 whole entry): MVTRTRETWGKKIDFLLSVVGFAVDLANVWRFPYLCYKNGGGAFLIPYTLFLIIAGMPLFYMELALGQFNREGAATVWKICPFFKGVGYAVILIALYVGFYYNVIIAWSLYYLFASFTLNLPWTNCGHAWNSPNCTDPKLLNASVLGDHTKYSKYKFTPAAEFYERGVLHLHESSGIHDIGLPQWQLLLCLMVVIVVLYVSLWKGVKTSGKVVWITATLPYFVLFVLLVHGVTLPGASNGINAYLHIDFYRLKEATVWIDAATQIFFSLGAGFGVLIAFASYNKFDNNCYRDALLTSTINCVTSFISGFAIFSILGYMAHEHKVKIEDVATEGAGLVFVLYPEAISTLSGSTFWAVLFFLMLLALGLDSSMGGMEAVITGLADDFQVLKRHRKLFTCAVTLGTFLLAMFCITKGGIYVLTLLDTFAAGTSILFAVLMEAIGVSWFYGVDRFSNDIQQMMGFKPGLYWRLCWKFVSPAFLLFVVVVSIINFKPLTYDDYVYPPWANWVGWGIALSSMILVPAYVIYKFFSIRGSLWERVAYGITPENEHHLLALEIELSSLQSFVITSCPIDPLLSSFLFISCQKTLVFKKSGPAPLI

| Compound | IC50 [1] | IC50 [2] | IC50 [3] | IC50 [4] | Ratio [5] | Ratio [6] |
| --- | --- | --- | --- | --- | --- | --- |
| CN(C)CC1C2CCC(CC2)C1c1ccc(Cl)c(Cl)c1 (stereo not drawn) | 0.096 µM | 0.261 µM | – | – | – | – |
| CN(C)C1C2CCC(CC2=O)C1c1ccccc1 (stereo in doubt; 6) [listing 1 of 2 here] | 4.12 µM | 31.4 µM | 9.14 µM | 4.01 µM | – | – |
| CN(C)C1C2CCC(CC2=O)C1c1ccccc1 (stereo in doubt; 6) [listing 2 of 2 here] | – | – | – | – | 1 | 7.8 |
| CN(C)C1C2CCC(CC2O)C1c1ccccc1 (stereo in doubt; 7) [listing 1 of 2 here] | 1.51 µM | 8.38 µM | 4.45 µM | 1.77 µM | – | – |
| CN(C)C1C2CCC(CC2O)C1c1ccccc1 (stereo in doubt; 7) [listing 2 of 2 here] | – | – | – | – | 0.85 | 4.7 |
| CN(C)C1C2CCC(CC2O)C1c1ccccc1 (stereo in doubt; 8) [listing 1 of 2 here] | 7.23 µM | 21.8 µM | 2.81 µM | 2.04 µM | – | – |
| CN(C)C1C2CCC(CC2O)C1c1ccccc1 (stereo in doubt; 8) [listing 2 of 2 here] | – | – | – | – | 3.5 | 11 |
| CC(=O)OC1CC2CCC1C(N(C)C)C2c1ccccc1 (stereo in doubt; 9) [listing 1 of 2 here] | 0.535 µM | 2.45 µM | 4.93 µM | 5.33 µM | – | – |
| CC(=O)OC1CC2CCC1C(N(C)C)C2c1ccccc1 (stereo in doubt; 9) [listing 2 of 2 here] | – | – | – | – | 0.1 | 0.46 |
| CC(=O)OC1CC2CCC1C(N(C)C)C2c1ccccc1 (stereo in doubt; 10) [listing 1 of 2 here] | 55.4 µM | 176 µM | 25.8 µM | 12.2 µM | – | – |
| CC(=O)OC1CC2CCC1C(N(C)C)C2c1ccccc1 (stereo in doubt; 10) [listing 2 of 2 here] | – | – | – | – | 4.5 | 14 |
| CN(C)C1C2CCC(CC2OC(=O)c2ccccc2)C1c1ccccc1 (stereo in doubt; 11) [listing 1 of 2 here] | 0.225 µM | 0.053 µM | 0.372 µM | 0.358 µM | – | – |
| CN(C)C1C2CCC(CC2OC(=O)c2ccccc2)C1c1ccccc1 (stereo in doubt; 11) [listing 2 of 2 here] | – | – | – | – | 0.65 | 0.15 |
| CN(C)C1C2CCC(CC2OC(=O)c2ccccc2)C1c1ccccc1 (stereo in doubt; 12) [listing 1 of 2 here] | 1.47 µM | 11.1 µM | 0.687 µM | 0.27 µM | – | – |
| CN(C)C1C2CCC(CC2OC(=O)c2ccccc2)C1c1ccccc1 (stereo in doubt; 12) [listing 2 of 2 here] | – | – | – | – | 5.4 | 41 |
| CN(C)C1C2CCC(CC2=O)C1c1ccccc1 (stereo in doubt; 13) [listing 1 of 2 here] | 10.6 µM | 61.2 µM | 24.7 µM | 10.3 µM | – | – |
| CN(C)C1C2CCC(CC2=O)C1c1ccccc1 (stereo in doubt; 13) [listing 2 of 2 here] | – | – | – | – | 1 | 5.9 |
| CN(C)C1C2CCC(CC2O)C1c1ccccc1 (stereo in doubt; 14) [listing 1 of 2 here] | 7.73 µM | 12.3 µM | 10.9 µM | 7.04 µM | – | – |
| CN(C)C1C2CCC(CC2O)C1c1ccccc1 (stereo in doubt; 14) [listing 2 of 2 here] | – | – | – | – | 1.1 | 1.7 |
| CN(C)C1C2CCC(CC2O)C1c1ccccc1 (stereo in doubt; 15) [listing 1 of 2 here] | 34.4 µM | > 100 µM | 23 µM | 9.92 µM | – | – |
| CN(C)C1C2CCC(CC2O)C1c1ccccc1 (stereo in doubt; 15) [listing 2 of 2 here] | – | – | – | – | 3.5 | > 10 |
| CC(=O)OC1CC2CCC1C(N(C)C)C2c1ccccc1 (stereo in doubt; 16) [listing 1 of 2 here] | 10.4 µM | 4.77 µM | 16.3 µM | 13.6 µM | – | – |
| CC(=O)OC1CC2CCC1C(N(C)C)C2c1ccccc1 (stereo in doubt; 16) [listing 2 of 2 here] | – | – | – | – | 0.76 | 0.35 |
| CC(=O)OC1CC2CCC1C(N(C)C)C2c1ccccc1 (stereo in doubt; 17) [listing 1 of 2 here] | 46.8 µM | 22.8 µM | 75 µM | 45.6 µM | – | – |
| CC(=O)OC1CC2CCC1C(N(C)C)C2c1ccccc1 (stereo in doubt; 17) [listing 2 of 2 here] | – | – | – | – | 1 | 0.5 |
| CN(C)C1C2CCC(CC2OC(=O)c2ccccc2)C1c1ccccc1 (stereo in doubt; 18) [listing 1 of 2 here] | 7.38 µM | 0.76 µM | 4.84 µM | 2.2 µM | – | – |
| CN(C)C1C2CCC(CC2OC(=O)c2ccccc2)C1c1ccccc1 (stereo in doubt; 18) [listing 2 of 2 here] | – | – | – | – | 3.4 | 0.35 |
| CN(C)C1C2CCC(CC2OC(=O)c2ccccc2)C1c1ccccc1 (stereo in doubt; 19) [listing 1 of 2 here] | 4.19 µM | 1.88 µM | 8.24 µM | 2.27 µM | – | – |
| CN(C)C1C2CCC(CC2OC(=O)c2ccccc2)C1c1ccccc1 (stereo in doubt; 19) [listing 2 of 2 here] | – | – | – | – | 1.8 | 0.83 |
| COC(=O)[C@H](c1ccccc1)[C@H]1CCCCN1 [DEXMETHYLPHENIDATE] | 0.989 µM | 224 µM | – | – | – | – |
